Cneo AK release – Cryptococcus neoformans lysis via adenylate kinase release; AID 651654; 360,000 tested, 0.2% active; C. neoformans lysis, adenylate kinase release luminescence, 4 h; normalised: neutral wells 0, clomiphene wells 100; lysis activity, % at 15 µM;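 active means mean lysis activity across replicates of at least 80%, whatever share of replicates individually reach that level; inactive means mean lysis activity below 80%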
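Test system: log-phase Cryptococcus neoformans yeast cells. Input: 5 × 10^6 yeast cells/mL. Medium: fresh YPD growth medium. Doses: single dose. Incubation: static 4 h at 37 °C with compound, 1 h detection. Measured by: luminescent adenylate kinase detection reagent. Read-out: signal increase indicating cell lysis. Benchmarks: Clomiphene.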
miR-122 sensor – inhibitors of miR-122 in Huh7 cells | Huh7 miR-122 Renilla luciferase sensor, 48 h; neutral wells = 0, positive control = 100 | activation (reporter increase), % at 12.5 µM | 340,000 tested, 0.3% active;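 active means mean replicate activation score at least 90 and every replicate individually at or above 90; inconclusive means only one of the two criteria met; inactive means neither criterion met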;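 further: higher luciferase means less miR-122 activity so hits act as miR-122 inhibitors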
GSIS activator – primary screen for activators of insulin secretion dependent on glucose, INS-1E cells, GLuc reporter luminescence; INS-1E GLuc reporter insulin secretion, 2-3 h; 370,000 tested, 0.61% active; activation, % at 16.6 µM;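 active means lowest replicate activation of at least 40%, so every replicate reaches that level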;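 further: 0% = median of neutral control wells and 100% = median of IBMX positive control wells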
Ecoli rRNA inh – selective bacterial rRNA inhibition in E. coli; E. coli WT GFP vs humanized-ribosome RFP mutants, fluorescence, 24 h; hits give low values; DMSO median 0, no signal -100; GFP signal change (wild-type ribosome), % (concentration not given with the values); 350,000 tested, 1.6% active; AID 720706;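 active means significant combined selectivity score with lowered wild-type GFP, culture density cut under 30%, mutant RFP and density less affected; inactive means any of these conditions unmet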
CFTR F508del cor – correctors of CFTR F508del function in bronchial epithelial cells; activity (quench increase), % at 7.58 µM; AID 720511; CFBE cells, YFP halide quenching; stimulated with forskolin plus potentiator P3; % fluorescence drop versus neutral controls; 350,000 tested, 0.36% active;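 active means mean added fluorescence quench of at least 8% versus neutral control, with both replicates also reaching 8%; inconclusive means only one of the mean or replicate conditions met; inactive means mean below 8% and not both replicates reaching 8%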;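 further: cells transiently co-express mutant CFTR-F508del with the halide-sensitive YFP; corrector assay measuring rescue of mutant channel to the surface after 24 h compound exposure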
HIV Env fusion – HIV envelope-mediated fusion inhibition; HeLa-JRFL Env/CEM21 cell fusion, luciferase; inhibition, % at 12.3 µM; 360,000 tested, 1.1% active;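 active means mean replicate inhibition score of at least 50 and every replicate individually at or above 50; inconclusive means only one of the two criteria met; inactive means mean below 50 and not all replicates reaching 50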;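 further: 0% = plate neutral controls and 100% = maraviroc near 300 nM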
The depositor's hits bear a star; ? = inconclusive; . = not tested or not shown; [ ] = remark or other dose. This is a sample that favours compounds with a hit; in the whole collection about 3.1% have one here.

SMILES | Cneo AK release | miR-122 sensor | GSIS activator | Ecoli rRNA inh | CFTR F508del cor | HIV Env fusion
CC(C)(C)NC(=O)COC(=O)c1snc(C(=O)NC2CCCCC2)c1N | 1 | -13 | . | . | . | 101*
CCN(CC)S(=O)(=O)c1cc(NC(=O)C(C)N2CCN(c3ccccn3)CC2)ccc1C (stereo not given) | -2 | -3 | 4 | -20* | 1 | -9
COc1ccc(N(CC(=O)Nc2ccccc2C(=O)N2CCOCC2)S(=O)(=O)c2ccc(F)cc2)cc1 | . | . | 2 | . | . | 17
CCCCOC(=O)c1cc(=O)[nH]c2ccc(C)cc12 | . | -1 | 1 | -1 | -8 | -8
CCCC(=O)NC(c1ccc(OC)cc1)c1c(O)ccc2ccccc12 (stereo not given) | -1 | . | -24 | -27* | 0 | -3
C[C@H](CO)N1C[C@H](C)[C@H](CN(C)Cc2ccccc2)OCCCC[C@H](C)Oc2ccc(NC(=O)Nc3ccccc3)cc2C1=O | 43 | 8[16.7 µM] | 4 | 2 | 0 | 75*[16.7 µM]
CC(C)NC(=O)Nc1ccc2c(c1)CC(=O)N([C@@H](C)CO)C[C@@H](C)[C@@H](CN(C)Cc1ccc(Oc3ccccc3)cc1)O2 | 109* | -2[16.7 µM] | -23 | -3 | -3 | .
CN1CCN(C(=O)c2ccccc2NC(=O)c2sc3ccccc3c2Cl)CC1 | 3 | 0 | 19 | -12 | 1 | 5
CCOC(=O)N1CCN(C(=O)c2ccc3c(c2)N(Cc2cc(C)ccc2C)C(=O)c2ccccc2S3=O)CC1 (stereo not given) | 1 | -11 | -11 | -20* | 0 | 6
CCOC(=O)C(C)Sc1nnc2n1C(C)(C)Cc1ccccc1-2 (stereo not given) | 2 | -1 | 18 | -22* | . | -18
CSc1cccc(NC(=S)N2CCC(c3ccccc3)C2)c1 (stereo not given) | 10 | . | -14 | -25* | . | -25
Cc1ccc(S(=O)(=O)Nc2ccc3c(c2)CC(=O)N([C@@H](C)CO)C[C@H](C)[C@@H](CN(C)S(=O)(=O)c2ccc(F)cc2)O3)cc1 | 42 | 0[16.7 µM] | 6 | -2 | -1 | -41[16.7 µM]
COc1cc2nc(N3CCNCC3)nc(N)c2cc1OC | 4 | 0 | . | . | . | -2
Cn1c(N)c(C(=O)COC(=O)CSc2ccc3ccccc3c2)c(=O)n(C)c1=O | . | . | 0 | -20 | -1 | -1
CCC(=O)N1CCC2(CC1)CN(S(=O)(=O)c1ccccc1)[C@H](CO)c1[nH]c3cc(OC)ccc3c12 | . | . | -5 | -6 | -2 | .
C[C@H](CO)N1C[C@H](C)[C@H](CN(C)S(=O)(=O)c2cccs2)Oc2ccc(NC(=O)Cc3cn(C)c4ccccc34)cc2CC1=O | 48 | 5[16.7 µM] | -4 | -1 | 2 | 96*[16.7 µM]
COC(=O)[C@]12CCCCC=C1N(CCC1=CCCCC1)C(=O)[C@H](CC(=O)NCc1ccc(OC)c(OC)c1)C2 | . | . | -15 | -8 | -4 | 80*
COc1cccc(NC(=O)c2cccc(OC)c2OC)c1 | -3 | 3 | . | . | . | -159
COC(=O)C1=C(C)NC(C)=C(C(=O)OC)C1C(=O)OCC(=O)NC1CCCCC1C (stereo not given) | 0 | -1 | 9 | 4 | 0 | 68*
Cc1ccc(CNC(=O)CCCC(=O)c2ccccc2)cc1 | -1 | 0 | 32 | 1 | -1 | -13
CCC(=O)Nc1ccc(NC(=S)NC(=O)/C=C/c2ccco2)cc1 | 2 | 0 | -5 | -2 | -1 | -3
COCCNc1nc(Oc2cncc(Cl)c2)c2sccc2n1 | 0 | 15 | 55* | -5 | -1 | 10
N#Cc1ccc(-c2ccc(OCC(O)Cn3nnc4ccccc43)cc2)cc1 (stereo not given) | -1 | -2 | . | . | . | 59*
O=C(O)CCCCCCCCc1cn(Cc2ccc(C(=O)c3ccccc3)cc2)nn1 | 1 | 18 | 15 | -16 | 14* | -86
COc1ccccc1C=NNC(=O)c1ccccc1OCCOc1ccccc1 | 0 | 14 | 1 | -31* | 0 | 9
SMILES | Cneo AK release | miR-122 sensor | GSIS activator | Ecoli rRNA inh | CFTR F508del cor | HIV Env fusion
Cc1noc(C)c1NC(=O)Nc1ccc2c(c1)C(=O)N([C@H](C)CO)C[C@H](C)[C@@H](CN(C)C(=O)CCCN(C)C)OCCCC[C@@H](C)O2 | -1 | 15[16.7 µM] | 18 | 1 | -3 | -13[16.7 µM]
COc1cccc(-c2cn(CC[C@@H]3CC[C@H](NC(C)=O)[C@@H](CO)O3)nn2)c1 | 94* | . | 16 | 3 | -2 | -5[16.7 µM]
CC(C)c1cn(CC[C@H]2CC[C@H](NC(=O)Nc3cc(Cl)cc(Cl)c3)[C@@H](CO)O2)nn1 | -1 | -2[16.7 µM] | -13 | -19 | 1 | 6[16.7 µM]
COCC(=O)Nc1ccc2c(c1)OC[C@H](C)N(Cc1cncnc1)C[C@@H](C)[C@H](OC)CN(C)C2=O | . | 19[16.7 µM] | 3 | 3 | 0 | .
CNC[C@H]1Oc2ccccc2C(=O)N(C)C[C@H]1C | . | . | 1 | -1 | . | .
CC1(c2cccc(Br)c2)NC(=O)N(CC(=O)Nc2ccc3c(c2)OCO3)C1=O (stereo not given) | 11 | -4 | -35 | -22* | -4 | 2
C[C@@H](O)C#Cc1ccc([C@@H]2[C@@H](CO)N3CCCCN(CC4CCOCC4)C[C@@H]23)cc1 | -1 | -3[16.7 µM] | 16 | 0 | -2 | .
CC1(C(=O)N2CCCCC2)CCN1C(=O)C1(c2ccccc2)CC1 (stereo not given) | -1 | -2 | 40* | 15 | 1 | 4
O=C(Cn1c2[n+](c3ccc(C(F)(F)F)cc31)CCCCC2)c1ccc2c(c1)OCCO2 | . | . | -4 | -38* | -2 | 6
CC(C)c1c(O)c2c(n(-c3ccccc3)c1=O)CCCC2 | . | . | 61* | . | . | -4
CCOc1ccc(CCNC(=O)COC(=O)COc2cc(C)cc(C)c2)cc1OCC | . | 2 | 45* | -2 | 2 | -14
COc1ccc(N2CCN(C(c3cc4cc(C)ccc4[nH]c3=O)c3nnnn3Cc3ccccc3)CC2)cc1 (stereo not given) | 12 | 3 | . | . | . | -208
CO[C@H]1CN(C)C(=O)c2ccc(NC(=O)Nc3ccc(Cl)cc3)cc2OC[C@H](C)N(C)C[C@@H]1C | . | . | -2 | -1 | 1 | .
O=C(Nc1ccc(S(=O)(=O)Nc2nccs2)cc1)c1cc(-c2ccccc2Cl)nc2ccccc12 | . | 104* | . | . | . | .
C[C@@H]1CCCCO[C@@H](CN(C)S(=O)(=O)c2cn(C)cn2)[C@@H](C)CN([C@@H](C)CO)C(=O)c2cc(NS(=O)(=O)c3ccc(Cl)cc3)ccc2O1 | 1 | 8[16.7 µM] | 3 | 1 | -3 | -15[16.7 µM]
CC[C@@]12C(=O)N(c3cccc(F)c3)C(=O)N1[C@H](c1cccc(C)c1)[C@@H]1C(=O)N(Cc3ccccc3)C(=O)[C@@H]12 | -1 | 0 | -7 | -1 | 1 | 21
CN(C)C(=O)c1ccc(-c2ccccc2[C@@H]2[C@@H](C#N)N(C(=O)C3CCC3)[C@H]2CO)cc1 | . | . | 5 | 3 | 1 | .
CN1C(=O)c2cc(NC(=O)C3CCC3)ccc2OC[C@H]2O[C@H](CC(=O)NCCc3ccncc3)CC[C@@H]21 | . | . | 8 | -3 | 1 | .
O=C(Nc1cc(Br)ccc1O)C1CC(c2c(F)cccc2Cl)=NO1 (stereo not given) | -4 | 64 | . | -36* | . | -2
C[C@H]1CN([C@@H](C)CO)C(=O)c2cccc(NS(=O)(=O)c3ccccc3)c2O[C@@H]1CN(C)S(=O)(=O)c1cccs1 | . | 1[16.7 µM] | 14 | -5 | 2 | -22[16.7 µM]
